Measurements taken from ChEMBL document CHEMBL2203013, “Strategy for Imidazotetrazine Prodrugs with Anticancer Activity Independent of MGMT and MMR” (ACS Med Chem Lett, 2012).
Active and inactive are the calls of the source. The rule behind the calls is not given here.

How the values were obtained:
U-251 = assay: Cytotoxicity against human U251 cells after 5 days by MTT assay; type: functional, cell-based; conditions: for IC50: U-251, 120 h
[1] = Prodrug conversion in citrate-phosphate buffer at pH 4 assessed as pseudo-first-order rate constant; type: physicochemical
How it was run: (§1)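 Hydrolysis in citrate-phosphate buffers at 37 °C, followed by UV absorbance at 330 nm (loss of imidazotetrazine). k′ is a pseudo-first-order rate constant (×10–5 s–1), mean ± SD of three independent determinations; t1/2 given in hours.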

A2780 [2] = assay: Ratio of IC50 for human A2780 cells to IC50 for MMR-deficient human A2780/CP70 cells in presence of 10 uM MGMT inactivator Patrin2; type: functional
PANC-1 = assay: Cytotoxicity against human PANC1 cells after 5 days by MTT assay; type: functional, cell-based; conditions: for IC50: PANC-1, 120 h
HCT-116 = assay: Cytotoxicity against human HCT116 cells after 5 days by MTT assay; type: functional, cell-based; conditions: for IC50: HCT-116, 120 h
[3] = Prodrug conversion in citrate-phosphate buffer at pH 4 assessed as half life of compound; type: physicochemical; how it was run: as §1
A549 = assay: Cytotoxicity against human A549 cells after 5 days by MTT assay; type: functional, cell-based; conditions: for IC50: A549, 120 h
[4] = (§2) Cytotoxicity against MMR-deficient human A2780/CP70 cells after 5 days by MTT assay in presence of 10 uM MGMT inactivator Patrin2; type: functional, cell-based; conditions: A2780/CP70, 120 h
[5] = Prodrug conversion in citrate-phosphate buffer at pH 8 assessed as pseudo-first-order rate constant; type: physicochemical; how it was run: as §1
DLD-1 = assay: Cytotoxicity against human DLD1 cells after 5 days by MTT assay; type: functional, cell-based; conditions: for IC50: DLD-1, 120 h
[6] = Prodrug conversion in citrate-phosphate buffer at pH 8 assessed as half life of compound; type: physicochemical; how it was run: as §1
[7] = Prodrug conversion in citrate-phosphate buffer at pH 7.4 assessed as half life of compound; type: physicochemical; how it was run: as §1
HT-29 = assay: Cytotoxicity against human HT-29 cells after 5 days by MTT assay; type: functional, cell-based; conditions: for IC50: HT-29, 120 h
A2780 [8] = assay: Cytotoxicity against human A2780 cells after 5 days by MTT assay; type: functional, cell-based
[9] = Prodrug conversion in citrate-phosphate buffer at pH 7.4 assessed as pseudo-first-order rate constant; type: physicochemical; how it was run: as §1
A2780 [10] = assay: Cytotoxicity against human A2780 cells after 5 days by MTT assay in presence of 10 uM MGMT inactivator Patrin2; type: functional, cell-based
A2780/CP70 [11] = assay: Cytotoxicity against MMR-deficient human A2780/CP70 cells after 5 days by MTT assay; type: functional, cell-based
Nucleic Acid [12] = assay: Binding affinity to Escherichia coli pBR322 DNA assessed as guanine-N7 alkylation on GC-rich region after 2 hrs by piperidine cleavage assay; type: nucleic-acid assay
A2780/CP70 [13] = assay: as §2; type: functional, cell-based
Nucleic Acid [14] = assay: Induction of Escherichia coli pBR322 DNA alkylation assessed as formation of covalent DNA adducts after 2 hrs by Taq polymerase DNA stop assay; type: nucleic-acid assay

Row | SMILES | Drug metabolism [1] | t1/2 [3] | Drug metabolism [5] | t1/2 [6] | t1/2 [7] | Drug metabolism [9] | Activity (Nucleic Acid [12]) | Activity (Nucleic Acid [14]) | IC50 (U-251) | Ratio IC50 (A2780 [2]) | IC50 (PANC-1) | IC50 (HCT-116) | IC50 (A549) | IC50 (DLD-1) | IC50 (HT-29) | Activity (A2780 [8]) | Activity (A2780/CP70 [11]) | Activity (U-251) | Activity (A2780/CP70 [13]) | Activity (A2780 [10]) | further results
1 | Cc1ccc(N(CCn2nnc3c(C(N)=O)ncn3c2=O)CCn2nnc3c(C(N)=O)ncn3c2=O)cc1 | 0.4 ×10⁻⁵ /s | 48.5 h | 45.1 ×10⁻⁵ /s | 25.8 min | 1.33 h | 14.4 ×10⁻⁵ /s | Active | Active | – | 5.8 | – | – | – | – | – | Active | Active | Active | Active | Active | Activity (PANC-1): Active; Activity (HCT-116): Active; Activity (A549): Active; Activity (DLD-1): Active; Activity (HT-29): Active
2 | NC(=O)c1ncn2c(=O)n(CCCl)nnc12 | – | – | – | – | – | – | – | – | – | – | – | – | – | – | – | Active | Active | – | Active | Active | –
3 | N[C@@H](Cc1ccc(N(CCCl)CCCl)cc1)C(=O)O [MELPHALAN] | – | – | – | – | – | – | Active | Active | 3000 nM | – | 3000 nM | 3000 nM | 3000 nM | 3000 nM | 3000 nM | Active | Active | – | Active | Active | –

Further lines, with some results ahead:

Row | Drug metabolism [1] | t1/2 [3] | Drug metabolism [5] | t1/2 [6] | t1/2 [7] | Drug metabolism [9] | Activity (Nucleic Acid [12]) | Activity (Nucleic Acid [14]) | SMILES | IC50 (U-251) | Ratio IC50 (A2780 [2]) | IC50 (PANC-1) | IC50 (HCT-116) | IC50 (A549) | IC50 (DLD-1) | IC50 (HT-29) | Activity (A2780 [8]) | Activity (A2780/CP70 [11]) | Activity (U-251) | Activity (A2780/CP70 [13]) | Activity (A2780 [10]) | further results
4 | 0.1 ×10⁻⁵ /s | 253 h | 46.2 ×10⁻⁵ /s | 25.2 min | 1.38 h | 14 ×10⁻⁵ /s | – | – | Cn1nnc2c(C(N)=O)ncn2c1=O [TEMOZOLOMIDE] | > 250000 nM | >27 | > 250000 nM | > 250000 nM | > 250000 nM | > 250000 nM | > 250000 nM | Active | Active | – | – | – | IC50 [4]: > 250 µM; IC50 (A2780 [10]; A2780, 120 h): > 250 µM
5 | 0.5 ×10⁻⁵ /s | 41.5 h | 49.5 ×10⁻⁵ /s | 23.4 min | 1.27 h | 15.2 ×10⁻⁵ /s | Active | Active | Cc1ccc(N(C)CCn2nnc3c(C(N)=O)ncn3c2=O)cc1 | – | 2.8 | – | – | – | – | – | Active | Active | Active | Active | Active | Activity (PANC-1): Active; Activity (HCT-116): Active; Activity (A549): Active; Activity (DLD-1): Active; Activity (HT-29): Active
